# Measured values reported in ChEMBL document CHEMBL5303300, “EUbOPEN Chemogenomics Library - Multiplex” (2023).
# “And” between values parts separate entries of the source, which are not always exact repeats. Equal values may be shown once.
# What was measured:
# Fibroblast = assay: Multiplex assay against human fibroblast; assay type: toxicity, cell-based; details: number of replicates 2
# Outline: (§1)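 Phenotypes for tubulin, mitochondrial mass and membrane permeability are expressed as per cents of healthy-nucleus cells. Cells were stained live at seeding with Hoechst33342, BioTracker Green Microtubule Cytoskeleton Dye, MitoTracker Red and Annexin V Alexa Fluor 680, then imaged after compound addition on a CQ1 microscope at 37°C and 5% CO2. Machine-learning gating in CellPathfinder separated Hoechst high-intensity objects from normal cells, divided normal cells by nuclear state (healthy, pyknosed, fragmented) and divided pyknosed cells into mitotic or apoptotic.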
# HEK-293T = assay: Multiplex assay against HEK293T; assay type: toxicity, cell-based; details: human, number of replicates 2; outline: as §1
# [1] = 12 h, 1 µM, compound concentration 1 uM
# [2] = 12 h, 10 µM, compound concentration 10 uM
# [3] = 24 h, 1 µM, compound concentration 1 uM
# [4] = 24 h, 10 µM, compound concentration 10 uM
# [5] = 48 h, 1 µM, compound concentration 1 uM
# [6] = 48 h, 10 µM, compound concentration 10 uM
compound,measurement,setting,value
COc1ccc(CC[C@@H](OC(=O)[C@@H]2CCCCN2C(=O)[C@H](c2cc(OC)c(OC)c(OC)c2)C2CCCCC2)c2cccc(OCCN3CCOCC3)c2)cc1OC,Population Apoptotic (%),Fibroblast; [1],42% and 47%
same,Population Fragmented Nuclei (%),Fibroblast; [1],12% and 11%
same,Population Healthy Nuclei (%),Fibroblast; [1],65% and 64%
same,Population Hoechst High Intensity Objects (%),Fibroblast; [1],0%
same,Population Membrane Permeable-Phenotype (%),Fibroblast; [1],20%
same,Population Mitochondria Different-Phenotype (%),Fibroblast; [1],7% and 2%
same,Population Mitotic Cells (%),Fibroblast; [1],57% and 52%
same,Population Normal (%),Fibroblast; [1],100% and 99%
same,Population Pyknosed Nuclei (%),Fibroblast; [1],21% and 23%
same,Population Tubulin-Different-Phenotype (%),Fibroblast; [1],81% and 69%
same,Total Cell Count,Fibroblast; [1],227 and 146
same,Population Apoptotic (%),Fibroblast; [2],51% and 55%
same,Population Fragmented Nuclei (%),Fibroblast; [2],14% and 19%
same,Population Healthy Nuclei (%),Fibroblast; [2],60% and 59%
same,Population Hoechst High Intensity Objects (%),Fibroblast; [2],0%
same,Population Membrane Permeable-Phenotype (%),Fibroblast; [2],25% and 21%
same,Population Mitochondria Different-Phenotype (%),Fibroblast; [2],14% and 11%
same,Population Mitotic Cells (%),Fibroblast; [2],48% and 44%
same,Population Normal (%),Fibroblast; [2],99% and 100%
same,Population Pyknosed Nuclei (%),Fibroblast; [2],24% and 20%
same,Population Tubulin-Different-Phenotype (%),Fibroblast; [2],89% and 84%
same,Total Cell Count,Fibroblast; [2],188 and 273
same,Population Apoptotic (%),Fibroblast; [3],50% and 59%
same,Population Fragmented Nuclei (%),Fibroblast; [3],7% and 20%
same,Population Healthy Nuclei (%),Fibroblast; [3],67% and 51%
same,Population Hoechst High Intensity Objects (%),Fibroblast; [3],0%
same,Population Membrane Permeable-Phenotype (%),Fibroblast; [3],10% and 9%
same,Population Mitochondria Different-Phenotype (%),Fibroblast; [3],14%
same,Population Mitotic Cells (%),Fibroblast; [3],50% and 40%
same,Population Normal (%),Fibroblast; [3],99% and 100%
same,Population Pyknosed Nuclei (%),Fibroblast; [3],24% and 28%
same,Population Tubulin-Different-Phenotype (%),Fibroblast; [3],74% and 65%
same,Total Cell Count,Fibroblast; [3],207 and 148
same,Population Apoptotic (%),Fibroblast; [4],66% and 71%
same,Population Fragmented Nuclei (%),Fibroblast; [4],14% and 20%
same,Population Healthy Nuclei (%),Fibroblast; [4],59% and 56%
same,Population Hoechst High Intensity Objects (%),Fibroblast; [4],0%
same,Population Membrane Permeable-Phenotype (%),Fibroblast; [4],15% and 6%
same,Population Mitochondria Different-Phenotype (%),Fibroblast; [4],24% and 45%
same,Population Mitotic Cells (%),Fibroblast; [4],33% and 28%
same,Population Normal (%),Fibroblast; [4],99%
same,Population Pyknosed Nuclei (%),Fibroblast; [4],26% and 22%
same,Population Tubulin-Different-Phenotype (%),Fibroblast; [4],86% and 89%
same,Total Cell Count,Fibroblast; [4],193 and 253
same,Population Apoptotic (%),Fibroblast; [5],71% and 82%
same,Population Fragmented Nuclei (%),Fibroblast; [5],6% and 14%
same,Population Healthy Nuclei (%),Fibroblast; [5],77% and 66%
same,Population Hoechst High Intensity Objects (%),Fibroblast; [5],0%
same,Population Membrane Permeable-Phenotype (%),Fibroblast; [5],8% and 17%
same,Population Mitochondria Different-Phenotype (%),Fibroblast; [5],3% and 10%
same,Population Mitotic Cells (%),Fibroblast; [5],28% and 17%
same,Population Normal (%),Fibroblast; [5],100% and 99%
same,Population Pyknosed Nuclei (%),Fibroblast; [5],16% and 18%
same,Population Tubulin-Different-Phenotype (%),Fibroblast; [5],61% and 51%
same,Total Cell Count,Fibroblast; [5],199 and 150
same,Population Apoptotic (%),Fibroblast; [6],85% and 80%
same,Population Fragmented Nuclei (%),Fibroblast; [6],22% and 29%
same,Population Healthy Nuclei (%),Fibroblast; [6],59% and 55%
same,Population Hoechst High Intensity Objects (%),Fibroblast; [6],1% and 0%
same,Population Membrane Permeable-Phenotype (%),Fibroblast; [6],20% and 8%
same,Population Mitochondria Different-Phenotype (%),Fibroblast; [6],27% and 30%
same,Population Mitotic Cells (%),Fibroblast; [6],14% and 20%
same,Population Normal (%),Fibroblast; [6],98% and 99%
same,Population Pyknosed Nuclei (%),Fibroblast; [6],17% and 15%
same,Population Tubulin-Different-Phenotype (%),Fibroblast; [6],91%
same,Total Cell Count,Fibroblast; [6],195 and 265
same,Population Apoptotic (%),HEK-293T; [1],53% and 42%
same,Population Fragmented Nuclei (%),HEK-293T; [1],5% and 3%
same,Population Healthy Nuclei (%),HEK-293T; [1],82% and 83%
same,Population Hoechst High Intensity Objects (%),HEK-293T; [1],7% and 6%
same,Population Membrane Permeable-Phenotype (%),HEK-293T; [1],7% and 6%
same,Population Mitochondria Different-Phenotype (%),HEK-293T; [1],27% and 28%
same,Population Mitotic Cells (%),HEK-293T; [1],46% and 57%
same,Population Normal (%),HEK-293T; [1],92% and 93%
same,Population Pyknosed Nuclei (%),HEK-293T; [1],11% and 12%
same,Population Tubulin-Different-Phenotype (%),HEK-293T; [1],77% and 92%
same,Total Cell Count,HEK-293T; [1],574 and 636
same,Population Apoptotic (%),HEK-293T; [2],70% and 68%
same,Population Fragmented Nuclei (%),HEK-293T; [2],2%
same,Population Healthy Nuclei (%),HEK-293T; [2],85% and 83%
same,Population Hoechst High Intensity Objects (%),HEK-293T; [2],10% and 11%
same,Population Membrane Permeable-Phenotype (%),HEK-293T; [2],2%
same,Population Mitochondria Different-Phenotype (%),HEK-293T; [2],75% and 72%
same,Population Mitotic Cells (%),HEK-293T; [2],29% and 31%
same,Population Normal (%),HEK-293T; [2],89% and 88%
same,Population Pyknosed Nuclei (%),HEK-293T; [2],12% and 13%
same,Population Tubulin-Different-Phenotype (%),HEK-293T; [2],68% and 58%
same,Total Cell Count,HEK-293T; [2],560 and 485
same,Population Apoptotic (%),HEK-293T; [3],46% and 44%
same,Population Fragmented Nuclei (%),HEK-293T; [3],9% and 4%
same,Population Healthy Nuclei (%),HEK-293T; [3],81% and 86%
same,Population Hoechst High Intensity Objects (%),HEK-293T; [3],10% and 8%
same,Population Membrane Permeable-Phenotype (%),HEK-293T; [3],8% and 7%
